The values below come from ChEMBL document CHEMBL4699461, “Enhanced Production and Anticancer Properties of Photoactivated Perylenequinones” (J Nat Prod, 2020).

The subject of test [1] is SK-MEL-28. Kind of test: Phototoxicity against human SK-MEL-28 cells assessed as reduction in cell viability preincubated for 16 hrs followed by irradiated with 100 J/cm2 625 nanometer red light for 60 mins and measured after 48 hrs by alamar blue assay. The note with it: SK-MEL-28, light or radiation study. Format: functional, cell-based. In short, it runs like this:
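Cells (SK-MEL-28, ~550,000–600,000 cells/mL) were dosed with compound at 1 nM–300 μM in DPBS dilutions, with a 16 h drug-to-light interval at 37 °C. They were irradiated with a 625 nm LED array at 27.8 mW/cm² to 100 J/cm². After 48 h of incubation, alamarBlue was added for 15–16 h and fluorescence was read (ex 530, em 620 nm) to give EC₅₀.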
(In general: The colour change of resazurin is a common sign of viable cells or microbes.)

Test [2] relates to SK-MEL-28. Put plainly: Phototherapeutic index, ratio of EC50 for cytotoxicity against human SK-MEL-28 cells in dark condition to EC50 for phototoxicity against human SK-MEL-28 cells preincubated for 16 hrs followed by irradiated with 100 J/cm2 625 nanometer red light for 60 mins. An outline of the steps: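 PI for red light, calculated as dark EC₅₀ divided by red-light EC₅₀ in SK-MEL-28 cells. Viability was read 48 h later by alamarBlue fluorescence.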

For test [3], the system named is SK-MEL-28. Put plainly: Phototoxicity against human SK-MEL-28 cells assessed as reduction in cell viability preincubated for 16 hrs followed by irradiated with 100 J/cm2 400 to 700 nanometer visible light for 48 mins and measured after 48 hrs by alamar blue assay. To be noted: SK-MEL-28, light or radiation study.
Test [4] has as its system SK-MEL-28. Put plainly: Phototherapeutic index, ratio of EC50 for cytotoxicity against human SK-MEL-28 cells in dark condition to EC50 for phototoxicity against human SK-MEL-28 cells preincubated for 16 hrs followed by irradiated with 100 J/cm2 400 to 700 nanometer visible light for 48 mins.
Test [5] deals with SK-MEL-28. Kind of test: Cytotoxicity against human SK-MEL-28 cells assessed as reduction in cell viability preincubated for 16 hrs in dark condition subsequently incubated for 48 hrs by alamar blue assay. Format: cell-based. In short, it runs like this: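 SK-MEL-28 human melanoma cells, ~550,000–600,000 cells/mL, settled 3 h at 37 °C, 5% CO₂. Compounds were serially diluted in DPBS and tested over 1 nM to 300 μM. Plates were kept dark in the incubator for 16 h, then 48 h more. alamarBlue was then added for 15–16 h, and viability was read by fluorescence (ex 530, em 620 nm) to give EC₅₀.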

For orientation: EC50 means the concentration needed to bring the measured effect to its halfway point. On to `COC1=C(C(C)=O)C2=C(C)Cc3c(OC)c(=O)c(O)c4cc(OC)c5c(OC)cc(O)c6c(c2c3c4c56)C1=O`, for which the values for the EC50 in test [1], in test [3] and in test [5] were 0.0157 µM, 0.0147 µM and 43.7 µM, respectively. The “Ratio EC50” value in test [2] worked out at 2783; in test [4] it was 2973.
For `COc1c(O)c2c(=O)cc(OC)c3c4c(OC)cc(O)c5c(=O)c(OC)c6c(c(c1[C@H](C(C)=O)[C@](C)(O)C6)c23)c54` the same measures were 0.0592 µM, 0.0535 µM, 130 µM, 2196 and 2430.
As for `COC1=C2c3c4c5c(c(O)cc(OC)c5c5c(OC)cc(O)c(c35)C1=O)C(=O)[C@H](OC)[C@]41C[C@](C)(O)[C@H]2[C@]1(C)O`, the figures for the EC50 in test [1], in test [3] and in test [5] were 1.28 µM, 0.135 µM and over 300 µM, respectively. Also, the “Ratio EC50” value is on record as over 234 in test [2] and over 2222 in test [4].
Consider `COC1=C2c3c4c5c(c(O)cc(OC)c5c5c(OC)cc(O)c(c35)C1=O)C(=O)[C@H](OC)[C@]41C[C@@](C)(O)[C@H]2[C@]1(C)O`, for which the EC50 in test [1] came out at 0.603 µM; in test [3] it was 0.172 µM; in test [5], 132 µM. The “Ratio EC50” value in test [2] is 219; in test [4] it was 767.
In the case of `COC1=C2c3c4c5c(c(O)cc(OC)c5c5c(OC)cc(O)c(c35)C1=O)C(=O)C[C@]41C[C@](C)(O)[C@H]2[C@]1(C)O`, the EC50 was 2.55 µM in test [1], 0.176 µM in test [3] and 98.7 µM in test [5]. For the same molecule, the “Ratio EC50” value in test [2] stood at 39; in test [4], 561.
With `COc1c(O)c2c(=O)cc(OC)c3c4c(OC)cc(=O)c5c(O)c(OC)c6c(c(c1C[C@@](C)(O)[C@@H]6C(C)=O)c23)c54`, the values for the EC50 in test [1], in test [3] and in test [5] were 0.0153 µM, 0.0103 µM and 39.3 µM, respectively. In addition, the entries for the “Ratio EC50” value in test [2] and in test [4] were 2569 and 3816, respectively.
